Source: PubChem BioAssay
b-catenin transl: alters nuclear translocation of beta-catenin in HeLa cells; actives 0.3% (n = 190,000); immunofluorescence imaging; AID 1665; nuclear translocation activity, % at 5 µM;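 active = nuclear translocation activity above 50% at 5 µM, with a well cell count of 50 or more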;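 note: per-cell ratio of nuclear to cytoplasmic median beta-catenin stain intensity; plate controls were DMSO negative control for no effect and GSK-3 inhibitor IX positive control for full effect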
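assay system = human HeLa cells, endogenous beta-catenin | times = compound treatment 24 h, 37°C, 5% CO2 | detection = Anti-beta-catenin immunofluorescence on PFA-fixed, Triton-permeabilized cells, DAPI nuclei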
Ba/F3 V617F tox: reduce viability of Ba/F3 cells dependent on JAK2V617F | actives 1.1% (n = 220,000) | Ba/F3 EpoR-JAK2V617F viability, ATP luminescence | AID 1446 | inhibition, % at 5.6 µM;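 active = inhibition above the campaign mean plus 3 SD over all tested compounds, cut at about 24% in these data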;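 note: cytokine-independent growth of Ba/F3 cells driven by EpoR plus mutant JAK2; 0% = DMSO-treated cells and 100% = JAK inhibitor I control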
BaF3 parental: counter-screen for JAK2V617F inhibitors: parental Ba/F3 viability inhibitors. actives 1.1% (n = 220,000). inhibition, % at 5.6 µM. CellTiter-Glo ATP luminescence. AID 1486;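 active = inhibition above a per-campaign cutoff, the mean inhibition of all tested compounds plus 3 SD, cut at about 27% in these data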;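 note: 0% = DMSO wells and 100% = JAK Inhibitor I control wells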
KLF5 inh: suppresses KLF5 promoter-driven expression | DLD-1 KLF5 promoter-luciferase reporter, luminescence | AID 1700 | inhibition, % at 5 µM | actives 0.23% (n = 290,000);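 active = inhibition above a per-plate limit of that plate's mean compound inhibition plus 3 SD, cut at about 60% in these data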;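 note: 0% = DMSO wells and 100% = LY294002 at 200 µM; higher means less KLF5 promoter-driven luciferase light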
MT stabilize HCS: microtubule stabilizers in HeLa cells. HeLa tubulin immunostaining HCS, 24 h; share of cells brighter than vehicle mean+2SD. % tubulin-high responders, % at 10 µM. actives 0.83% (n = 200,000);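 active = plate Z-score above 3 for both tubulin-high and condensed-nucleus cell shares, with cell loss under 80%, at 10 µM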;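 note: anti alpha tubulin signal scored within the nucleus-defined area of each cell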
IEC-6 tox: counter-screen for KLF5 inhibitors: cytotoxicity in IEC-6 cells | IEC-6 cytotoxicity, luminescence viability | actives 0.78% (n = 290,000) | inhibition, % at 5 µM | AID 1825; in the data active = inhibition above about 22%;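 note: 0% = plate median of test compound wells and 100% = cytotoxic reference compound wells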
BaF3 parental 2: counter-screen for JAK2V617F inhibitors: parental Ba/F3 viability inhibitors | shares compounds with Ba/F3 V617F tox | inhibition, % at 5.6 µM | actives 31% (n = 580) | AID 1520 | CellTiter-Glo luminescence; cells kept alive by added IL-3;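 active = cell growth inhibition above the hit limit set in the earlier mutant JAK2 cell screen, cut at about 27% in these data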;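 note: plate controls were DMSO-treated cells for no effect and JAK Inhibitor I control wells for full effect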
JAK2V617F conf: confirmation: loss of viability in JAK2V617F-dependent Ba/F3 cells; shares compounds with Ba/F3 V617F tox; Ba/F3 EpoR-JAK2V617F viability, CellTiter-Glo luminescence; inhibition, % at 5.6 µM; actives 66% (n = 580); AID 1521;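 active = mean inhibition above the hit cutoff derived in the earlier primary screen, cut at about 25% in these data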;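 note: 0% = DMSO-treated cells and 100% = JAK inhibitor I control wells; higher means lower luminescence from reduced cell ATP and viability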
An asterisk follows results filed as active; nt = not tested or not shown. An excerpt weighted towards active compounds, which were near 2.1% of everything screened.

SMILES	b-catenin transl	Ba/F3 V617F tox	BaF3 parental	KLF5 inh	MT stabilize HCS	IEC-6 tox	BaF3 parental 2	JAK2V617F conf
CCNC(=S)N(Cc1ccco1)Cc1cc2cc3c(cc2[nH]c1=O)OCCO3	nt	4	4	-17	6	1	nt	nt
Nc1nc(=S)c2ncn(C3OC(CO)C(O)C3O)c2[nH]1 (centres undefined)	0	45*	25	-27	nt	10	7	30*
COC(=O)c1cc(NC(=S)NC(=O)c2ccccc2)ccc1N1CCOCC1	nt	nt	nt	-21	nt	1	nt	nt
CC(C)Oc1ccc(CN=C(N)N=C(N)N)cc1Cl	-1	30*	2	-27	4	-9	40*	65*
O=[N+]([O-])c1cc(/C=N/Nc2nc3ccccc3[nH]2)c(O)cc1O	5	30*	-4	23	10	2	68*	81*
O=C1C2CCCN2C(c2ccc(F)cc2)N1c1ccc(Cl)cc1 (centres undefined)	nt	42*	18	-37	9	4	3	18
Cc1cc(Nc2cccc(Cl)c2Cl)n2ncnc2n1	nt	nt	nt	-14	nt	0	nt	nt
Cc1cccc(CN(C(=S)Nc2c(C)cccc2C)c2cccnc2)c1	2	102*	-1	2	4	5	-5	13
COc1ccc(/C=N/n2cnc3c([nH]c4ccc(F)cc43)c2=O)cc1CN1CCCC1	0	40*	15	28	nt	0	11	30*
CC(C)NC(=S)N(CCc1ccncc1)C(C)C	1	0	2	17	4	-6	nt	nt
CC1CCCC(NC(=O)NC(=O)CCl)C1C (centres undefined)	nt	58*	-9	11	3	0	-4	83*
CCn1c2ccccc2c2cc(/C=N/NC(=O)c3ccccc3C)ccc21	1	2	10	-17	15	4	nt	nt
CCCC(C)NC(=O)COC(=O)c1ccccc1SCC(=O)NC(C)CCC (centres undefined)	-6	-3	0	-1	5	3	nt	nt
Cn1c(CC(=O)Nc2ccccc2F)nnc1SCC(=O)Nc1ccccc1Br	nt	nt	nt	-13	nt	4	nt	nt
COc1ccccc1CNC(=O)c1cccc2c1C(=O)N(Cc1cccnc1)C2	1	4	5	-15	4	4	nt	nt
CC(SC#N)C(=O)C12CC3CC(CC(C3)C1)C2 (centres undefined)	-1	4	6	-9	2	-6	nt	nt
C/C(N)=C(/C#N)C(=O)CSc1n[nH]c(-c2ccccc2Br)n1	-6	1	5	-27	8	8	nt	nt
CSc1nnc2c3cc(F)ccc3n(Cc3ccccc3)c2n1	-4	nt	nt	nt	nt	nt	nt	nt
Cc1cccc(OCC(=O)N/N=C/c2ccc3c(c2)OCO3)c1	-2	-4	2	-1	4	0	nt	nt
CC1(c2ccccc2)NC(=O)N(Cc2ccc([N+](=O)[O-])cc2)C1=O (centres undefined)	0	-2	1	-16	10	2	nt	nt
COc1cc(/C=N/NC(=O)c2cc(-c3cccs3)nc3ccccc23)ccc1O	-1	1	2	-19	nt	4	nt	nt
CN1CCC(OC(=O)c2cc3cc(Br)ccc3oc2=O)CC1	nt	nt	nt	-22	nt	2	nt	nt
O=C(COC(=O)/C=C/c1ccc(OC(F)F)cc1)NCc1cccs1	1	1	4	19	1	-2	nt	nt
CC(=O)c1c(C)oc2ccc(N(C(C)=O)S(=O)(=O)c3ccc(F)cc3C)cc12	nt	nt	nt	-10	nt	3	nt	nt
COc1ccc(-c2csc(NC3OC(=O)c4c3ccc(OC)c4OC)n2)cc1OC (centres undefined)	1	27*	3	-16	nt	7	13	31*
SMILES	b-catenin transl	Ba/F3 V617F tox	BaF3 parental	KLF5 inh	MT stabilize HCS	IEC-6 tox	BaF3 parental 2	JAK2V617F conf
COc1cccc2c(SCC(=O)N/N=C/c3ccc(O)cc3O)cc(C)nc12	-2	2	2	-1	3	-1	nt	nt
CCOc1ccc(Br)cc1CC(=O)O	nt	4	2	-15	4	-1	nt	nt
COc1ccc(N=c2cc(-c3ccc(OC)cc3)oc3ccccc23)cc1	3	2	5	-79	4	1	nt	nt
COc1ccc(C2c3ccc4ccccc4c3Oc3ncn(CCCO)c(=N)c32)cc1OC (centres undefined)	44	81*	1	-1	nt	6	0	8
Cc1ccc(N(CC(O)CN2C(=O)NC(C)(C)C2=O)S(=O)(=O)c2ccc(C)cc2)cc1 (centres undefined)	0	25*	2	1	nt	1	0	-1
COc1cccc(/C=C/C(=O)OCC(=O)Nc2ccc(N3CCOCC3)cc2)c1OC	0	42*	1	10	4	2	-4	-5
Cc1ccc(NS(=O)(=O)c2cc3c4c(cccc4c2)C(=O)NC3=O)cc1C	3	25*	11	-1	nt	15	45*	77*
COCCOC(=O)C1=C(C)N(c2ccccc2)C(=O)NC1c1cccc([N+](=O)[O-])c1 (centres undefined)	-2	34*	12	-16	2	-2	-3	9
Cc1ccc(Cn2ccsc2=NC(=O)CCl)cc1	0	69*	4	-31	3	93*	3	97*
COc1ccc(CCNS(=O)(=O)c2c(C)nc3scc(C)n3c2=O)cc1OC	nt	nt	nt	-9	nt	0	nt	nt
CNC(=O)c1nnsc1S(=O)c1ccc(Cl)cc1 (centres undefined)	-2	44*	3	8	4	4	8	70*
C#CC[N+](C)(C)CC#Cc1ccccc1	6	39*	11	-50	3	2	3	42*
Cc1ccc(C)c(Sc2ccc(NC(=O)CCl)cc2)c1	1	50*	4	-14	2	6	7	86*
Cc1cc(C)c2cc3c(N)c(C(=O)N4CCc5ccccc5C4)sc3nc2c1	-2	-3	7	2	1	6	nt	nt
CC(=O)c1c(C)nc2sc3c(=N)n(N)cnc3c2c1-c1ccc(Cl)cc1	-2	-2	0	-4	7	9	nt	nt
CCOC(=O)c1ccc(NC(=O)NCCc2ccccc2OC)cc1	0	64*	0	-1	1	-2	-6	-10
O=C(NCc1ccccc1C(F)(F)F)C1CC(O)CN1C(=O)Nc1ccccc1 (centres undefined)	nt	nt	nt	5	nt	1	nt	nt
c1ccc(Sc2cccc3ccccc23)c(CNC2=NCCN2)c1	1	34*	10	-12	2	9	39*	48*
CN(C)CCCN(C(=O)CCOc1ccccc1)c1nc2c(F)cccc2s1	-3	25*	3	-2	4	-1	4	30*
Cc1nn(CC(=O)NCCCN2C(C)CCCC2C)c(=O)c2cc3occc3n12 (centres undefined)	nt	nt	nt	-48	nt	1	nt	nt
O=C(NCCN1CCOCC1)c1ccncc1	-6	-1	1	3	3	-8	nt	nt
Cc1cc(C(=O)Nc2cnc3ccccc3c2)ccc1[N+](=O)[O-]	-4	28*	1	-107	3	7	-5	-7
